Measured values as given in PMC4834983 (Journal of medicinal chemistry, 2015).

Experiments:
[1] = system: MDA-MB-231 cells; test: CyQuant cell proliferation assay; format: cell-based, human; conditions: for effect on MDA-MB-231 cell growth: 5 μM
Summary of the method: (§1)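 CyQuant DNA-dye proliferation assay on cultured cells after 72 h exposure to test compound. Viability expressed relative to DMSO-treated control cells.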

[2] = system: SF295 cells; test: CyQuant cell proliferation assay; format: cell-based; conditions: Homo sapiens, SF-295, 72 h, read-out: IC50 cell proliferation SF295
Summary of the method: as §1

[3] = system: U373MG cells; test: CyQuant cell proliferation assay; format: cell-based; conditions: Homo sapiens, U373 MG, 72 h, read-out: IC50 cell proliferation U373MG
Summary of the method: as §1

[4] = system: MCF-7 cells; test: CyQuant cell proliferation assay; format: cell-based; conditions: Homo sapiens, MCF7, 72 h, read-out: IC50 cell proliferation MCF-7
Summary of the method: as §1

[5] = system: pYStat3; test: Immunoblotting of pStat3 in treated U251MG cells; format: cell-based, human; conditions: for effect on pStat3 in treated tumor cells: 5 μM, glioma cells, immunoblotting
Summary of the method: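 Whole-cell lysates from U251MG cells given test compound at 5 μM for 0–24 h, or at 0–5 μM for 2 h. Immunoblotted for pY705Stat3 and total Stat3, with GAPDH as loading reference.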

[6] = system: Stat3; test: Stat3 DNA-binding activity/EMSA of nuclear extracts from treated glioma cells; format: cell-based, human; conditions: for effect on Stat3 DNA-binding activity in treated tumor cells: 5 μM, glioma cells, EMSA; for IC50: Homo sapiens, U-251, read-out: IC50 Stat3 DNA-binding activity in treated cells
[7] = molecular target: Stat3:Stat3 (Mus musculus, UniProt P42227); test: Cell-free EMSA, nuclear extracts pre-incubated with compound, hSIE probe; format: biochemical; conditions: for Stat3:Stat3/DNA-binding activity (complexation), cell-free EMSA: 5 μM, 30 min pre-incubation, NIH3T3/v-Src nuclear extracts
Sequence of Stat3:Stat3 (P42227 2-770 limits assumed): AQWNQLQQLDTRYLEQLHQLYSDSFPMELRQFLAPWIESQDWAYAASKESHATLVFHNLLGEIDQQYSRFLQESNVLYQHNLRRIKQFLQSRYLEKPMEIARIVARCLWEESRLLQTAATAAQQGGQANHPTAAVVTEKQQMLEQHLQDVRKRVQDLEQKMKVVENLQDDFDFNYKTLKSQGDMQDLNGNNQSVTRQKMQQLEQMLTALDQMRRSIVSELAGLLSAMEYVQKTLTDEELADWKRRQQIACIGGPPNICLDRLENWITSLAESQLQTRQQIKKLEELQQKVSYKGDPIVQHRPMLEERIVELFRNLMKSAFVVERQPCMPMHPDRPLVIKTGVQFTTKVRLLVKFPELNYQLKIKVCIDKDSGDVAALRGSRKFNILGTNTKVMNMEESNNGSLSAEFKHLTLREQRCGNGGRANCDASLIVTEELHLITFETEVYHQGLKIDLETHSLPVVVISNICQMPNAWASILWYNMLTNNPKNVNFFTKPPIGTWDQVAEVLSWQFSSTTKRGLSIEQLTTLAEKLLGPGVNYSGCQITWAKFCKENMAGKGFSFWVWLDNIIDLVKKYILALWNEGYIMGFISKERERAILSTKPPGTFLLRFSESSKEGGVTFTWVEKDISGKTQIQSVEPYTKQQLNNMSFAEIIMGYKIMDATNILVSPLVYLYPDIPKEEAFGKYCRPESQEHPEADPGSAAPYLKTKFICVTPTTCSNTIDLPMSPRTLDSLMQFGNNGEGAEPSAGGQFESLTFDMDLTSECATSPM

[8] = molecular target: T1, Stat1:Stat1 (Mus musculus, UniProt P42225); test: Cell-free EMSA, EGF-stimulated NIH3T3/hEGFR nuclear extracts; format: biochemical; conditions: 5 μM, 30 min pre-incubation
T1 sequence (P42225 2-749 limits assumed): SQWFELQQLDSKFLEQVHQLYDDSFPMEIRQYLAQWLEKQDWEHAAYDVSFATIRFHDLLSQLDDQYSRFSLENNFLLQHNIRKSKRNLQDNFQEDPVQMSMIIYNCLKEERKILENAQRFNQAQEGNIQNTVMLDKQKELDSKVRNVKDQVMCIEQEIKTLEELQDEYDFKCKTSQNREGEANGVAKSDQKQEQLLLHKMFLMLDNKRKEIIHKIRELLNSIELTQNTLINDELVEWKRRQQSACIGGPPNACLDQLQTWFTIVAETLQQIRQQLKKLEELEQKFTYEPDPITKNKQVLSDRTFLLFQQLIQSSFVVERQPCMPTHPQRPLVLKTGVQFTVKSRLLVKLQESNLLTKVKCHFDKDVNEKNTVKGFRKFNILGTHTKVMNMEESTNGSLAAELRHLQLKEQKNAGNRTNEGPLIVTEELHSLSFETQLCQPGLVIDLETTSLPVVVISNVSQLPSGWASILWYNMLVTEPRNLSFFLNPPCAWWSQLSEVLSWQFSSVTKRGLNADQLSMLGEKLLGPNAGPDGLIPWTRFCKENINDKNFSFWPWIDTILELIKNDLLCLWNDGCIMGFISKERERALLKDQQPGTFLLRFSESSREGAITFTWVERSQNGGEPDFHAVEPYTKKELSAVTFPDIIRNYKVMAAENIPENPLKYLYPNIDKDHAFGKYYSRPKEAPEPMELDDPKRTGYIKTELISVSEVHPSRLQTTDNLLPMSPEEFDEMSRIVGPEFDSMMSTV
Summary of the method: (§2)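 Nuclear extracts from EGF-stimulated NIH3T3/hEGFR fibroblasts, containing active Stat1, Stat3 and Stat5, preincubated with 5 μM test compound for 30 min at room temperature. Then incubated 30 min with 32P-labelled probe before EMSA: hSIE (Stat1/Stat3 binding) or MGFe (bovine β-casein element; Stat1/Stat5 binding). STAT:DNA bands quantified as percent of control.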

[9] = system: Stat5:Stat5; test: Cell-free EMSA, EGF-stimulated NIH3T3/hEGFR nuclear extracts, MGFe probe; format: biochemical, mouse; conditions: 5 μM, 30 min pre-incubation
Summary of the method: as §2

[10] = system: U251MG cells; test: CyQuant cell proliferation assay; format: cell-based, human; conditions: for activity against U251MG cell growth: 5 μM; for IC50: Homo sapiens, U-251, 72 h, read-out: IC50 cell proliferation U251MG
Summary of the method: as §1

SMILES	Stat3:Stat3/DNA-binding activity (complexation), cell-free EMSA [7]	effect on pStat3 in treated tumor cells [5]	effect on Stat3 DNA-binding activity in treated tumor cells [6]	activity against U251MG cell growth [10]	other results
C=C(C)C(=O)O[C@H]1C[C@@H](C)[C@]2(O)CC[C@](C)(/C=C3/OC(=O)C(COC(C)=O)=C31)O2 [Compound 7]	diminished	strongly inhibited	strongly inhibited	–	IC50 ([1]; Homo sapiens, MDA-MB-231, 72 h, read-out: IC50 cell proliferation MDA-MB-231): 5200 to 9100 nM; IC50 [2]: 7400 to 18300 nM; IC50 [3]: 6600 to 8200 nM; IC50 [4]: 4800 to 9600 nM; effect on Stat1:Stat1 activity, cell-free EMSA [8]: weak effects; effect on Stat5:Stat5 activity, cell-free EMSA [9]: weak effects
C/C=C(\C)C(=O)O[C@H]1C[C@@H](C)[C@]2(O)CC[C@](C)(/C=C3/OC(=O)C(CO)=C31)O2 [Compound 8]	only weakly inhibited	little impact	–	–	–
C=C(C)C(=O)O[C@H]1C[C@@H](C)[C@]2(O)CC[C@](C)(/C=C3/OC(=O)C(CO)=C31)O2 [Compound 18]	only weakly inhibited	little impact	–	–	–
C/C=C(/C)C(=O)O[C@H]1C[C@@H](C)[C@]2(O)CC[C@](C)(/C=C3/OC(=O)C(CO)=C31)O2 [Compound 19]	only weakly inhibited	little impact	–	–	–
C/C(=C\CO)C(=O)O[C@H]1C[C@@H](C)[C@]2(O)CC[C@](C)(/C=C3/OC(=O)C(CO)=C31)O2 [Compound 21]	only weakly inhibited	little impact	–	–	–
C=C(C)C(=O)O[C@H]1C[C@@H](C)[C@]2(OC)CC[C@](C)(/C=C3/OC(=O)C(CO)=C31)O2 [Compound 28]	only weakly inhibited	little impact	–	–	–
C[C@@H]1C[C@H](O)C2=C(COC(=O)/C=C/c3ccccc3)C(=O)O/C2=C/[C@@]2(C)CC[C@]1(O)O2 [Compound 30]	diminished	suppressed	suppressed	retained or improved the inhibitory potency	IC50 [10]: 1000 to 1200 nM; IC50 [6]: 500 to 2500 nM
C[C@@H]1C[C@H](O)C2=C(COC(=O)/C=C/c3ccc(F)cc3)C(=O)O/C2=C/[C@@]2(C)CC[C@]1(O)O2 [Compound 34]	diminished	–	–	retained or improved the inhibitory potency	effect on MDA-MB-231 cell growth [1]: strongly inhibited
C[C@@H]1C[C@H](O)C2=C(COC(=O)/C=C/c3ccc(C(F)(F)F)cc3)C(=O)O/C2=C/[C@@]2(C)CC[C@]1(O)O2 [Compound 35]	diminished	–	–	retained or improved the inhibitory potency	–
C/C=C(\C)C(=O)OCC1=C2/C(=C\[C@@]3(C)CC[C@](OC)(O3)[C@H](C)C[C@@H]2OC(=O)/C(C)=C/C)OC1=O [Compound 39]	diminished	suppressed	suppressed	retained or improved the inhibitory potency	effect on MDA-MB-231 cell growth [1]: strongly inhibited; IC50 [6]: 500 to 2500 nM
C/C=C(\C)C(=O)O[C@H]1C[C@@H](C)[C@]2(OC)CC[C@](C)(/C=C3/OC(=O)C(COC(=O)/C=C/c4ccccc4)=C31)O2 [Compound 40]	moderate inhibitory effects	–	–	retained or improved the inhibitory potency	effect on MDA-MB-231 cell growth [1]: strongly inhibited
CCN1C(=O)C=CC1=O [NEM, N-ethylmaleimide, reference compound]	–	–	–	–	Stat3:Stat3/DNA complexation, dose-dependent ([7]; Fig. S3B): inhibits
C=C1C(=O)O[C@H]2[C@H]1CC/C(C)=C/CC[C@@]1(C)O[C@@H]21 [parthenolide, reference compound]	–	–	–	–	cell growth activity, control compounds ([10]; panel of cell lines, Fig. S5E(i)): poorly-active or non-specific in activity; Stat3 activity in tumor cells, control compounds ([5]; Fig. S5E(ii)): did not inhibit

The next lines start with results.

Stat3:Stat3/DNA-binding activity (complexation), cell-free EMSA [7]	SMILES	effect on pStat3 in treated tumor cells [5]	effect on Stat3 DNA-binding activity in treated tumor cells [6]	activity against U251MG cell growth [10]	other results
only weakly inhibited	C[C@@H]1C[C@H](O)C2=C(CO)C(=O)O/C2=C/[C@@]2(C)CC[C@]1(O)O2 [Compound 14]	little impact	–	–	–
moderate inhibitory effects	CCC(C)C(=O)OCC1=C2/C(=C\[C@@]3(C)CC[C@](O)(O3)[C@H](C)C[C@@H]2O)OC1=O (stereo partly drawn) [Compound 29]	little effect	–	weakly-active or inactive	–
diminished	CC(C)=CCC/C(C)=C/C(=O)OCC1=C2/C(=C\[C@@]3(C)CC[C@](O)(O3)[C@H](C)C[C@@H]2O)OC1=O [Compound 31]	suppressed	suppressed	retained or improved the inhibitory potency	IC50 [10]: 1000 to 1200 nM; IC50 [6]: 500 to 2500 nM; effect on Stat1:Stat1 activity, cell-free EMSA [8]: moderate effect
diminished	CC(C)=CC(=O)OCC1=C2/C(=C\[C@@]3(C)CC[C@](O)(O3)[C@H](C)C[C@@H]2O)OC1=O [Compound 32]	moderate effect	–	weakly-active or inactive	–
diminished	CC(C)=CCCC(C)CC(=O)OCC1=C2/C(=C\[C@@]3(C)CC[C@](O)(O3)[C@H](C)C[C@@H]2O)OC1=O (stereo partly drawn) [Compound 33]	suppressed	suppressed	retained or improved the inhibitory potency	IC50 [10]: 1000 to 1200 nM; IC50 [6]: 500 to 2500 nM
diminished	C[C@@H]1C[C@H](O)C2=C(COC(=O)CCc3ccccc3)C(=O)O/C2=C/[C@@]2(C)CC[C@]1(O)O2 [Compound 36]	suppressed	suppressed	retained or improved the inhibitory potency	IC50 [10]: 1000 to 1200 nM; IC50 [6]: 500 to 2500 nM
diminished	CCCC(CCC)C(=O)OCC1=C2/C(=C\[C@@]3(C)CC[C@](O)(O3)[C@H](C)C[C@@H]2O)OC1=O [Compound 37]	–	–	retained or improved the inhibitory potency	effect on MDA-MB-231 cell growth [1]: strongly inhibited
